The text below walks through data of ChEMBL document CHEMBL1629469, “Pharmacophore model for pentamidine analogs active against Plasmodium falciparum” (Eur J Med Chem, 2010).

Assay [1] deals with Plasmodium falciparum. Put plainly: Antimalarial activity against chloroquine and pyrimethamine -resistant Plasmodium falciparum K1 after 48 hrs by [3H]hypoxanthine incorporation assay. The class given is functional, organism-based. The method in brief:
(§1)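 Asexual erythrocytic parasites in human red cells (1.25% hematocrit, 0.3% parasitemia) exposed to serial drug dilutions in RPMI 1640 with Hepes, AlbuMAX II, bicarbonate and neomycin. Incubation at 37 C under 93% N2/4% CO2/3% O2; [3H]hypoxanthine added after 48 h, then 24 h more. Incorporation counted by scintillation. IC50 taken from sigmoidal curves; four independent runs, each in duplicate; DMSO below 1%.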

For assay [2], the system named is Plasmodium falciparum. The assay is described as follows: Antimalarial activity against drug -sensitive Plasmodium falciparum NF54 after 48 hrs by [3H]hypoxanthine incorporation assay. The class given is functional, organism-based. The procedure, abridged: as §1

One may read the IC50 as the concentration that gives 50% inhibition. As for `CC(C)NC(=N)c1ccc(OCCCCCOc2ccc(C(=N)NC(C)C)c(O)c2)cc1O`, the IC50 was 741 nM in assay [1] and 955 nM in assay [2].

With `CCOC(=O)c1cc(C(=N)NC(C)C)ccc1OCCCCCOc1ccc(C(=N)NC(C)C)cc1C(=O)OCC`, the IC50 in assay [1] is 14.5 nM; in assay [2], 28.2 nM.

As for `CC(C)NC(=N)c1ccc(OCCCCCOc2ccc(C(=N)NC(C)C)c(F)c2)cc1F`, the figures for the IC50 in assay [1] and in assay [2] were 646 nM and 191 nM, respectively.

For `N=C(N)c1ccc(SCCCCCSc2ccc(C(=N)N)cc2)cc1`, the 50% inhibitory concentration (IC50) in assay [1] was 23.4 nM; in assay [2], 34.7 nM.

For the molecule `c1cc(C2=NCCN2)ccc1OCCCCCOc1ccc(C2=NCCN2)cc1`, the IC50 in assay [1] is 3.39 nM; in assay [2], 34.7 nM.

In the case of `Oc1cc(OCCCCCOc2ccc(C3=NCCN3)c(O)c2)ccc1C1=NCCN1`, the figures for the IC50 in assay [1] and in assay [2] were 123 nM and 58.9 nM, respectively.

With `N=C(N)c1ccc(OCCCCCOc2ccc(C(=N)N)c(F)c2)cc1F`, the IC50 in assay [1] was 18.2 nM; in assay [2], 81.3 nM.

With `CN1CCN=C1c1ccc(OCCCCCOc2ccc(C3=NCCN3C)cc2)cc1`, the IC50 in assay [1] is 501 nM; in assay [2], 204 nM.

As for `N=C(Nc1ccc(OCCCCCOc2ccc(NC(=N)c3ccccc3)cc2)cc1)c1ccccc1`, the values for the IC50 in assay [1] and in assay [2] were 245 nM and 34.7 nM, respectively.

In the case of `N=C(N)c1ccc(OCCCCCOc2ccc(C(=N)N)cc2Br)c(Br)c1`, the IC50 in assay [1] was 18.2 nM; in assay [2], 52.5 nM.

For `N=C(N)c1ccc(OCCCCCOc2ccc(C(=N)N)cc2Cl)c(Cl)c1`, the IC50 in assay [1] is 32.4 nM; in assay [2], 105 nM.

Regarding `N=C(N)c1ccc(OCCCCCOc2ccc(C(=N)N)cc2)cc1` [PENTAMIDINE], the IC50 in assay [1] is 12.3 nM; in assay [2], 56.2 nM.

Turning to `CNC(=N)c1ccc(OCCCCCOc2ccc(C(=N)NC)cc2)cc1`, the results for the IC50 in assay [1] and in assay [2] were 5.01 nM and 26.9 nM, respectively.

Regarding `N=C(N)c1ccc(OCCCCCOc2ccc(C(=N)N)cc2C(N)=O)c(C(N)=O)c1`, the IC50 in assay [1] is 47.9 nM; in assay [2] it was 302 nM.

On to `Fc1cc(OCCCCCOc2ccc(C3=NCCN3)c(F)c2)ccc1C1=NCCN1`, for which the IC50 in assay [1] was 8.51 nM; in assay [2], 50.1 nM.

For `N/N=C(\N)c1ccc(OCCCCCOc2ccc(/C(N)=N/N)cc2)cc1`, the IC50 in assay [1] is 562 nM; in assay [2], 282 nM.

Consider `N=C(N)c1ccc(OCCCCCOc2ccc(C(=N)N)c(O)c2)cc1O`, for which the values for the IC50 in assay [1] and in assay [2] were 631 nM and 407 nM, respectively.

`CCOC(=O)c1cc(C2=NCCN2)ccc1OCCCCCOc1ccc(C2=NCCN2)cc1C(=O)OCC`: the IC50 in assay [1] is 33.1 nM; in assay [2], 234 nM.

Regarding `CCOC(=O)c1cc(C(=N)N)ccc1OCCCCCOc1ccc(C(=N)N)cc1C(=O)OCC`, the IC50 in assay [1] is 26.3 nM; in assay [2] it was 97.7 nM.

As for `CC(=N)Nc1ccc(OCCCCCOc2ccc(NC(C)=N)cc2)cc1`, the IC50 is 57.5 nM in assay [1] and 468 nM in assay [2].

For `COc1cc(C2=NCCN2)ccc1OCCCCCOc1ccc(C2=NCCN2)cc1OC`, the values for the IC50 in assay [1] and in assay [2] were 24 nM and 112 nM, respectively.

On to `CCOC(=O)c1cc(C(=N)N)ccc1OCCCCCOc1ccc(C(=N)N)cc1C(N)=O`, for which the figures for the IC50 in assay [1] and in assay [2] were 17 nM and 120 nM, respectively.
